This is an account of results in ChEMBL document CHEMBL1129596, “Synthesis, biological activity, and molecular modeling of selective 5-HT(2C/2B) receptor antagonists” (J Med Chem, 1996).

In general, Ki refers to a dissociation constant, usually derived from enzyme kinetics or from competition with a known ligand.

Test [1] deals with T1, 5-hydroxytryptamine receptor 2C (Rattus norvegicus, UniProt P08909).
T1 sequence (P08909 whole entry): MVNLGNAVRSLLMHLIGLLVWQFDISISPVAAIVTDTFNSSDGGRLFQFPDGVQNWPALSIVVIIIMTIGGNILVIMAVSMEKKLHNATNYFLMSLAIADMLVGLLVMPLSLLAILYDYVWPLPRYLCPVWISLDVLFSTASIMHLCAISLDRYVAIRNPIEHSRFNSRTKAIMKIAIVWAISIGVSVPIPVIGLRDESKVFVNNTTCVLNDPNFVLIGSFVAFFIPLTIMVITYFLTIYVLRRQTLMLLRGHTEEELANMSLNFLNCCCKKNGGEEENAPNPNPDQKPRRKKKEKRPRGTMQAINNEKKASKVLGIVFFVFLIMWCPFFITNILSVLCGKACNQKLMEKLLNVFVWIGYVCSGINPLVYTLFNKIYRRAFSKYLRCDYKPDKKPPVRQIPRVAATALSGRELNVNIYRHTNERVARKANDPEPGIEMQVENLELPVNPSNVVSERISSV
In words: Displacement of [3H]mesulergine from rat 5-HT2C receptor expressed in HEK293. The method in brief:
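Binding to cloned rat 5-HT2C receptors expressed in HEK 293 cells, with [3H]mesulergine as radioligand. Each value is the mean of at least two determinations, each lying within 0.2 log unit of the mean.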
(Loss of bound radioactivity is the signal in a displacement assay; it reports binding, not function.)

The target of test [2] is 5-hydroxytryptamine receptor 2B (Rattus norvegicus, UniProt P30994). In words: Inhibition of 5-HT binding to 5-HT2B receptor of Rat stomach fundus. Format: tissue-based. The note with it: read-out: pA2 (converted). A digest of the protocol: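 Functional rather than binding assay: inhibition of 5-HT-induced contractions of isolated rat stomach fundus. Values are the mean of at least two determinations, each within 0.2 log unit of the mean.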
Chain of 5-hydroxytryptamine receptor 2B (P30994 whole entry): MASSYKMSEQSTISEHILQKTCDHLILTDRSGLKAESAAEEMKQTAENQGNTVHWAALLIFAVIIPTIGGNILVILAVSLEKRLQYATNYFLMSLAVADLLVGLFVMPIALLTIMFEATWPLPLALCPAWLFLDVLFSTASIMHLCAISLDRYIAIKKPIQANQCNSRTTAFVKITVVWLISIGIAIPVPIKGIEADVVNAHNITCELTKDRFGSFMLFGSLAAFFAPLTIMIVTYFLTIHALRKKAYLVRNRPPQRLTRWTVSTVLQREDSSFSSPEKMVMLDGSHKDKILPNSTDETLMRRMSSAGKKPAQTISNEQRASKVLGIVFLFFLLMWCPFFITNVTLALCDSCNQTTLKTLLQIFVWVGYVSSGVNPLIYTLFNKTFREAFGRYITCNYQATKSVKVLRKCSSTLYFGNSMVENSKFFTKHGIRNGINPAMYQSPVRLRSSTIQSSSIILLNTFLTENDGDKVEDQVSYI

For test [3], the target named is 5-hydroxytryptamine receptor 2A (Rattus norvegicus, UniProt P14842). The test is described as follows: Displacement of [3H]ketanserin from 5-HT2A receptor of rat frontal cortex. It is filed as tissue-based. The method in brief:
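Radioligand binding in rat frontal cortex membranes with [3H]ketanserin as the labelled ligand. Values are the mean of at least two determinations, each within 0.2 log unit of the mean.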

Test [4] deals with Serotonin receptor 2a and 2c (5HT2A and 5HT2C) (Rattus norvegicus) (UniProt P08909+P14842). The test is described as follows: Relative affinity for 5-hydroxytryptamine 2C over 5-hydroxytryptamine 2A receptors. Format: protein assay.
Chain of Serotonin receptor 2a and 2c (5HT2A and 5HT2C) (Rattus norvegicus) (P14842 whole entry, looked up, one chain of several): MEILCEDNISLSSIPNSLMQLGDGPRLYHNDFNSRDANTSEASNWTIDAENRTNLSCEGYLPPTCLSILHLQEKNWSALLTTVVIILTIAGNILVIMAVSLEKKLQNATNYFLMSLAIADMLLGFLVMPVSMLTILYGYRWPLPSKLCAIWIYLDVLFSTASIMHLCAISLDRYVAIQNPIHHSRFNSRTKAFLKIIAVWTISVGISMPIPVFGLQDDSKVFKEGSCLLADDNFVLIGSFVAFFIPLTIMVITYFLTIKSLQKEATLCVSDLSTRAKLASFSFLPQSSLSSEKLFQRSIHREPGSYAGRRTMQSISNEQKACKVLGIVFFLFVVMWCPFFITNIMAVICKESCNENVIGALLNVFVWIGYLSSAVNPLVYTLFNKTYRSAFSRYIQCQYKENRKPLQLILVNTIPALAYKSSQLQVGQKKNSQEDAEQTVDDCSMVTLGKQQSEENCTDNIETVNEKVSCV

Chain of 5-hydroxytryptamine receptor 2A (P14842 whole entry): as the sequence (P14842 whole entry, looked up, one chain of several) above

Regarding `Cn1ccc2c3c(ccc21)N(C(=O)Nc1cccnc1)CC3`, the values for the inhibition constant Ki in test [1] and in test [3] were 25.1 nM and 2000 nM, respectively. For the same compound, the Kb in test [2] was 15.8 nM.
In the case of `O=C(Nc1cccnc1)N1CCc2cc3[nH]ccc3cc21`, the Ki in test [1] is 126 nM; in test [3] it was 1580 nM. For the same compound, the Kb in test [2] was 31.6 nM. Moreover, in test [4], the Selectivity ratio is 13.
Consider `O=C(Nc1cccnc1)N1CCc2cc3sccc3cc21`, for which the Ki in test [1] was 7.94 nM; in test [3], 251 nM. The Kb in test [2] was 10 nM. Also, the Selectivity ratio in test [4] came out at 30.
For `CCCn1ccc2cc3c(cc21)CCN3C(=O)Nc1cccnc1`, in that order: 12.6 nM, 3160 nM, 7.94 nM and 250.
The like results for `O=C(Nc1cccnc1)N1CCc2cc3c(ccn3Cc3ccccc3)cc21` were, in that order, 50.1 nM, over 6310 nM, 200 nM and over 130.
As to `Cn1ccc2ccc3c(c21)CCN3C(=O)Nc1cccnc1`, the inhibition constant (Ki) in test [1] is 63.1 nM; in test [3] it was 3160 nM. The Selectivity ratio in test [4] stood at 50.
Take `CN1CCc2cc3c(cc21)CCN3C(=O)Nc1cccnc1`: the Ki was 63.1 nM in test [1] and 5010 nM in test [3]. In test [2], the Kb was 12.6 nM. Also, the Selectivity ratio in test [4] was determined as 80.
The like results for `Cn1ccc2cc3c(cc21)CCN3C(=O)Nc1cccnc1` were, in that order, 5.01 nM, 501 nM, 3.16 nM and 100.
Consider `Cc1coc2cc3c(cc12)CCN3C(=O)Nc1cccnc1`, for which the figures for the Ki in test [1] and in test [3] were 2.51 nM and 398 nM, respectively. In test [2], the Kb was 1.26 nM. Further, the Selectivity ratio in test [4] came out at 160.
In the case of `CC(C)n1ccc2cc3c(cc21)CCN3C(=O)Nc1cccnc1`, the results for the Ki in test [1] and in test [3] were 10 nM and 3980 nM, respectively. The Kb in test [2] was 6.31 nM. In addition, in test [4], the Selectivity ratio was 400.
For the compound `Cn1ccc2cc3c(cc21)N(C(=O)Nc1cccnc1)CC3`, the Ki in test [1] was 1260 nM.
Compound `Cn1ccc2c3c(ccc21)CCN3C(=O)Nc1cccnc1` gave a Ki in test [1] of 200 nM.
Turning to `Cc1cc2cc3c(cc2n1C)CCN3C(=O)Nc1cccnc1`, the Ki in test [1] is 39.8 nM; in test [3] it was 3160 nM. The Kb in test [2] is 20 nM. In addition, the Selectivity ratio in test [4] was 80.
Consider `CCn1ccc2cc3c(cc21)CCN3C(=O)Nc1cccnc1`, for which the Ki in test [1] was 7.94 nM; in test [3] it was 1260 nM. Moreover, the Kb in test [2] was 10 nM. Moreover, the Selectivity ratio in test [4] worked out at 160.
